The list is not random: actives were taken first. Their share in the collection is about 3.8%.
OX1R antag-1 – human HCRTR1 antagonism; O43613; CHO/OX1R cells, Fluo-8 calcium fluorescence, orexin A; inhibition, % at 5 µM; hit rate 0.43% among 330,000; AID 434989;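 active = inhibition above its plate's threshold, mean inhibition of all tested compounds on the plate plus 3 SD, cut at about 37% in these data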;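 note: 0% = orexin A challenge wells and 100% = SB-334867-A antagonist wells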
CHO parental Ca – signal in parental CHO cells, OX1R antagonist counter-screen. AID 463079. hit rate 0.63% among 330,000. inhibition, % at 5.6 µM. parental CHO-K1, ATP-induced calcium, Fluo-8 fluorescence;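 active = inhibition above that plate's mean sample inhibition plus 3 SD, cut at about 26% in these data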;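 note: 0% = ATP-challenged DMSO wells and 100% = DMSO wells without ATP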
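Material: parental CHO cells / Compound: single nominal dose of 5.6 µM per compound / Signal: Fluo-8 fluorescence / Replicates: singlicate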
MPTP inh – blocks calcium-induced mitochondrial swelling | hit rate 1.4% among 360,000 | inhibition, % at 10 µM | isolated mouse mitochondria, Ca2+ swelling absorbance, 30 min;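 active = inhibition of 50% or more, scaled per plate between neutral and stimulator controls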;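 note: 0% = DMSO wells given calcium and 100% = 1 mM EGTA wells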
OX1R antag-2 – blocks the human orexin 1 receptor | OX1R-expressing cells, FRET antagonist read-out | inhibition, % at 6.6 µM | hit rate 1.8% among 330,000; in the data active = inhibition mostly above about 38%, no sharp cut-off; inactive = mostly below about 40%;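 note: 0% = agonist challenge alone and 100% = reference antagonist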
GPR7 antag – human neuropeptides B/W receptor 1 antagonism; P48145; AID 1861; GPR7-expressing cells, fluorescence antagonist assay; inhibition, % at 4.4 µM; hit rate 1.1% among 290,000; in the data active = inhibition above about 16%, passing the limit was not always enough;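 note: cells stimulated with the agonist NPW; 0% = agonist with vehicle and 100% = vehicle without agonist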
Target sequence (P48145 whole entry, looked up): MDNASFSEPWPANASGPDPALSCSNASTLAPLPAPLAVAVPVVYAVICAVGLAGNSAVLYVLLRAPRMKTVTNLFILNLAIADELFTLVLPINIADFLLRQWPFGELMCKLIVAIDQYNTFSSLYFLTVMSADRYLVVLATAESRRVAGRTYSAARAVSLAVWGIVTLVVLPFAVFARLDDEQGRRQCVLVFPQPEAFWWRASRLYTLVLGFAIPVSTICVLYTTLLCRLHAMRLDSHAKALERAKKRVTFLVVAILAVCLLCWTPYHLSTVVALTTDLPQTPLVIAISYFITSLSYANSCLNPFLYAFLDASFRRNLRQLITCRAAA
GPR7 antag conf – human GPR7 antagonism, confirmation assay; shares compounds with GPR7 antag; GPR7-expressing cells, calcium fluorescence antagonist mode; inhibition, % at 4.4 µM; hit rate 52% among 2,400; in the data active = inhibition above about 24%;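 note: stimulated with the GPR7 agonist NPW; 0% = agonist plus vehicle and 100% = vehicle alone without agonist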
MCHR1 antag – counter-screen for GPR7 antagonists: antagonists of human MCHR1 | hit rate 62% among 2,400 | shares compounds with GPR7 antag | MCHR1-expressing cells, fluorescence antagonist assay | inhibition, % at 4.4 µM; in the data active = inhibition above about 22%;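 note: 0% = vehicle with agonist and 100% = vehicle without agonist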
Numbers without * were called inactive.

Results for O=C(c1ccc(S(=O)(=O)Cc2ccccc2F)c([N+](=O)[O-])c1)N1CCCC1 ?
OX1R antag-1: -14; CHO parental Ca: -20; MPTP inh: 1; OX1R antag-2: 45; GPR7 antag: -5

What do the screens show for `Cc1noc(C)c1CSc1nc2ccccc2n1CCc1ccccc1`?
OX1R antag-1: 20; CHO parental Ca: -19; MPTP inh: 1; OX1R antag-2: 36; GPR7 antag: 26*; GPR7 antag conf: -3; MCHR1 antag: 10

What do the screens show for `CCN(CC)C(c1ccc(F)cc1)c1nnnn1C1CCCCC1` (configuration not stated)?
OX1R antag-1: -20; CHO parental Ca: -24; MPTP inh: 4; OX1R antag-2: 19; GPR7 antag: 6

How did O=C(N(c1ccccc1)c1ccccc1)N(c1ccccc1)c1ccccc1 do in these assays?
OX1R antag-1: -10; CHO parental Ca: -17; MPTP inh: 2; OX1R antag-2: 8; GPR7 antag: -10

How did CCCCCNCC(=O)Nc1cccc(C(=O)Nc2cccc(C(F)(F)F)c2)c1 do in these assays?
OX1R antag-1: -12; CHO parental Ca: -1; MPTP inh: 8; OX1R antag-2: 2; GPR7 antag: 25*; GPR7 antag conf: 50*; MCHR1 antag: 81*

What do the screens show for `Cc1cccc(C(C)C)c1NC(=O)COC(=O)CN1C(=O)C2CC=CCC2C1=O` (configuration not stated)?
OX1R antag-1: -14; CHO parental Ca: -11; MPTP inh: 1; OX1R antag-2: 11

What do the screens show for `CCc1ccc(NC(=O)C/C(C)=N/NC(=O)COc2ccc(C)cc2Br)cc1`?
OX1R antag-1: -31; CHO parental Ca: -22; MPTP inh: 3; OX1R antag-2: 15; GPR7 antag: 42*; GPR7 antag conf: -4; MCHR1 antag: -9

Results for COc1ccc(C(=O)OCC(=O)Nc2nnc(-c3ccccc3)o2)cc1 ?
OX1R antag-1: -12; CHO parental Ca: -12; MPTP inh: -1; OX1R antag-2: 52*; GPR7 antag: 32*; GPR7 antag conf: -3; MCHR1 antag: -12

What do the screens show for `COc1cc(OC)cc(C(=O)OCC(=O)NCCCc2ccccc2)c1`?
OX1R antag-1: -15; CHO parental Ca: -13; MPTP inh: 0; OX1R antag-2: -5; GPR7 antag: 5

What do the screens show for `CCOC(=O)c1cn[nH]c1NC(=S)Nc1ccc(OC)cc1`?
OX1R antag-1: -17; CHO parental Ca: -9; MPTP inh: 6; OX1R antag-2: 12; GPR7 antag: 30*; GPR7 antag conf: 26*; MCHR1 antag: 21

How did CC(C)COC(=O)N(C)C[C@H]1OCc2cnnn2CCCC(=O)N([C@H](C)CO)C[C@@H]1C do in these assays?
MPTP inh: 1

Results for CCOC(=O)c1cnc(-n2nc(C)cc2C)nc1NC1CCCCC1 ?
OX1R antag-1: 74*; CHO parental Ca: 71*; MPTP inh: 25; OX1R antag-2: 15; GPR7 antag: 28*; GPR7 antag conf: 77*; MCHR1 antag: 73*

How did O=C(Oc1ccc(C(=S)N2CCOCC2)cc1)c1ccc(Br)cc1 do in these assays?
OX1R antag-1: -8; CHO parental Ca: -3; MPTP inh: 0; OX1R antag-2: 4; GPR7 antag: 0

How did CCOC(=O)c1cc(-c2ccccc2)nc2c1c(C)nn2-c1ccccn1 do in these assays?
OX1R antag-1: -36; CHO parental Ca: -26; MPTP inh: 0; OX1R antag-2: 7; GPR7 antag: 46*; GPR7 antag conf: 28*; MCHR1 antag: 34*

Results for Cc1cc2c(Nc3ccccc3)ncnc2s1 ?
OX1R antag-1: -9; CHO parental Ca: -15; MPTP inh: -1; OX1R antag-2: 23; GPR7 antag: 0

What do the screens show for `O=C(Cc1ccc(Cl)cc1)Nc1ccc2oc(=O)ccc2c1`?
OX1R antag-1: -12; CHO parental Ca: 4; MPTP inh: 10; OX1R antag-2: 16; GPR7 antag: 14

What do the screens show for `Cc1ccc(NC(=O)C2CCN(S(=O)(=O)c3ccc4c(c3)NC(=O)CO4)CC2)cc1`?
OX1R antag-1: -21; CHO parental Ca: -9; MPTP inh: 0; OX1R antag-2: 7; GPR7 antag: 0

What do the screens show for `Cc1cc(Cl)c(S(=O)(=O)N2CCCCCC2)cc1OCC(=O)NC1CCCCC1`?
OX1R antag-1: 14; CHO parental Ca: 78*; MPTP inh: 37; OX1R antag-2: 13; GPR7 antag: 32*; GPR7 antag conf: 61*; MCHR1 antag: 58*

How did O=C(/C=C/c1ccc(Cl)cc1)c1cccnc1 do in these assays?
OX1R antag-1: -32; CHO parental Ca: -27; MPTP inh: 0; OX1R antag-2: 38; GPR7 antag: 29*; GPR7 antag conf: 51*; MCHR1 antag: 78*

How did Cc1ccc(C(=O)N2CCC2(C)C(=O)NC(C)C)cc1 (configuration not stated) do in these assays?
MPTP inh: 0

What do the screens show for `COc1ccc(NC(=O)/C(Cl)=C(/Cl)S(=O)Cc2ccc(Cl)cc2)cn1` (configuration not stated)?
MPTP inh: -6; GPR7 antag: 30*; GPR7 antag conf: 80*; MCHR1 antag: 93*

Results for CCN(CC)CCn1c(=N)n(CC(O)COc2ccccc2)c2ccccc21 (configuration not stated) ?
OX1R antag-1: -8; CHO parental Ca: -7; MPTP inh: 0; OX1R antag-2: 11; GPR7 antag: 29*; GPR7 antag conf: 23; MCHR1 antag: 19

Results for CC1(c2ccc(OC(F)F)cc2)NC(=O)N(CC(=O)Nc2ccc3c(c2)OCO3)C1=O (configuration not stated) ?
OX1R antag-1: 38; CHO parental Ca: 40*; MPTP inh: -1; OX1R antag-2: -2; GPR7 antag: 78*; GPR7 antag conf: 83*; MCHR1 antag: 82*

Results for c1ccc(C[C@H]2CN=C(Nc3ccccc3)N2CCCC2CCCC2)cc1 ?
OX1R antag-1: -25; CHO parental Ca: -13; MPTP inh: 3; OX1R antag-2: 8; GPR7 antag: 46*; GPR7 antag conf: 51*; MCHR1 antag: 34*

Results for O=C(NCCOCCNC(=O)OCc1ccccc1)OCc1ccccc1 ?
OX1R antag-1: -3; CHO parental Ca: -9; MPTP inh: 0; OX1R antag-2: 10; GPR7 antag: 10

High-throughput results: PubChem BioAssay, several laboratories
